Reference: ChEMBL document CHEMBL4308830, “Design, Synthesis, and Characterization of 4-Undecylpiperidine-2-carboxamides as Positive Allosteric Modulators of the Serotonin (5-HT) 5-HT2C Receptor” (J Med Chem, 2018)
Calls of active or inactive are those of the source. No cut-off for these calls is given here.

Assays:
[1] = target: T1, 5-hydroxytryptamine receptor 2C (Homo sapiens) (UniProt P28335); experiment: Positive allosteric modulation of human 5-HT2CR expressed in CHO cells assessed as 5-HT-induced intracellular calcium release at 1 nM preincubated for 15 mins followed by 5-HT addition by calcium-4 dye based FLIPR assay (reference value: 100%); type: functional, cell-based
T1 sequence (whole entry): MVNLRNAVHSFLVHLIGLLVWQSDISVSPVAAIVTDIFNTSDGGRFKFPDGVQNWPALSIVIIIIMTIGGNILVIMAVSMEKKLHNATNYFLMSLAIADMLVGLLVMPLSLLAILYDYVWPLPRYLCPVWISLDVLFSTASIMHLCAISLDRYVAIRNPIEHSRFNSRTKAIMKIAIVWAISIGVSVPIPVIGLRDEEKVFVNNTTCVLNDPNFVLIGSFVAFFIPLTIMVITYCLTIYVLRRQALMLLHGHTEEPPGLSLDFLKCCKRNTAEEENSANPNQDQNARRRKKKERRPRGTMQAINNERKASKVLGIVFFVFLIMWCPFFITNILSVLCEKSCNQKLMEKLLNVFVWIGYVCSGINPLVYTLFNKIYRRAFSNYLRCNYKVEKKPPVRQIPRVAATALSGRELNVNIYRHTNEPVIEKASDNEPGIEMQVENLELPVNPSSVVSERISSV
Procedure, shortened: (§1)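 CHO cells stably expressing human unedited INI 5-HT2CR were plated, serum-starved 3 h, then loaded with Calcium 4 dye plus 2.5 mM probenecid (60 min 37 °C, then 15 min RT). Compound (1 nM) was added; the read after this addition gave intrinsic agonism. 5-HT (10 pM–10 μM) followed 15 min later. FLIPR-TETRA: 10 s baseline, 1 s reads for 120 s after compound and 360 s after 5-HT. Emax came from 4-parameter fits, ≥3 biological replicates in triplicate.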

[2] = target: T1, 5-hydroxytryptamine receptor 2C (Homo sapiens); experiment: Intrinsic agonist activity at human 5-HT2CR expressed in CHO cells assessed as induction of intracellular calcium release at 1 nM incubated for 15 mins measured every 1 sec for 120 secs by calcium-4 dye based FLIPR assay; type: functional, cell-based; procedure, shortened: as §1
[3] = test system: CHO; experiment: Cytotoxicity against CHO cells at 0.1 to 1000 nM after 1 hrs by LDH release assay; type: cell-based, Cricetulus griseus; conditions: chinese hamster, 1 µM
Procedure, shortened: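 Lactate dehydrogenase release assay for cytotoxicity, compounds tested at 0.1 nM and 1 μM.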

For CCCCCCCCCCC[C@@H]1CCN[C@H](C(=O)NC[C@H](O)CO)C1, the Emax [1] was 114% and the Activity [2] was “inactive”.

CCCCCCCCCCC[C@@H]1CCN[C@H](C(=O)N[C@@H](CO)[C@@H](O)c2ccccc2)C1 was tested, and the Emax [1] was 109% and the Activity [2] was “inactive”.

For CCCCCCCCCCC[C@@H]1CCN[C@H](C(=O)N[C@H](CO)[C@@H](C)O)C1, the Emax [1] was 111% and the Activity [2] was “inactive”.

With CCCCCCCCCCC[C@@H]1CCN[C@H](C(=O)NCCN2CCOCC2)C1 (relative stereo) the Emax [1] was 107% and the Activity [2] was “inactive”.

CC1CCC(CC[C@@H]2CCN[C@H](C(=O)N[C@@H](CO)[C@@H](O)c3ccccc3)C2)CC1 (stereo partly drawn) was tested, and the Emax [1] was 107% and the Activity [2] was “inactive”.

In the case of CCCCCCCCCCC[C@@H]1CCN[C@H](C(=O)NCCO)C1 (relative stereo), the Activity [3] is reported as “Non-Toxic”, the Emax [1] is reported as 108% and the Activity [2] is reported as “inactive”.

CCCCCCCCCCC[C@@H]1CCN[C@H](C(=O)N[C@@H](Cc2ccc(O)cc2)C(=O)OC)C1 was tested, and the Emax [1] was 104% and the Activity [2] was “inactive”.

In the case of CCCCCCCCCCC[C@@H]1CCN[C@H](C(=O)NC(CO)CO)C1 (relative stereo), the Activity [3] is reported as “Non-Toxic”, the Emax [1] is reported as 108% and the Activity [2] is reported as “inactive”.

For CCCCCCCCCCC[C@@H]1CCN[C@H](C(=O)O)C1 (relative stereo), the Emax [1] was 109% and the Activity [2] was “inactive”.

In the case of CCCCCCCCCCC[C@@H]1CCN[C@H](C(=O)N[C@@H](CO)[C@H](C)O)C1, the Emax [1] is reported as 112% and the Activity [2] is reported as “inactive”.

With O=C(N[C@H](CO)[C@H](O)c1ccccc1)[C@H]1C[C@@H](C2CCCCC2)CCN1 the Activity [3] was “Non-Toxic”, the Emax [1] was 104% and the Activity [2] was “inactive”.

For CC1CCC(CC[C@H]2CCN[C@@H](C(=O)N[C@@H](CO)[C@@H](O)c3ccccc3)C2)CC1 (stereo partly drawn), the Emax [1] was 116% and the Activity [2] was “inactive”.

With CCCCCCCCCCC[C@@H]1CCN[C@H](C(=O)NC[C@H](O)CCl)C1 the Activity [3] was “Non-Toxic”, the Emax [1] was 114% and the Activity [2] was “inactive”.

O=C(N[C@H](CO)[C@H](O)c1ccccc1)[C@@H]1C[C@H](C2CCCCC2)CCN1 was tested, and the Activity [3] was “Non-Toxic”, the Emax [1] was 105% and the Activity [2] was “inactive”.

In the case of CCCCCCCCCCC[C@@H]1CCN[C@H](C(=O)NC[C@@H](O)CO)C1, the Emax [1] is reported as 106% and the Activity [2] is reported as “inactive”.

For O=C(N[C@H](CO)[C@H](O)c1ccccc1)[C@@H]1C[C@H](CCC2CCCCC2)CCN1, the Emax [1] was 96% and the Activity [2] was “inactive”.

In the case of O=C(N[C@H](CO)[C@H](O)c1ccccc1)[C@H]1C[C@@H](CCC2CCCCC2)CCN1, the Activity [3] is reported as “Non-Toxic”, the Emax [1] is reported as 89.6% and the Activity [2] is reported as “inactive”.

CCCCCCCCCCC[C@@H]1CCN[C@H](C(=O)N[C@@H](CO)C(=O)OC)C1 was tested, and the Emax [1] was 99.6% and the Activity [2] was “inactive”.

With CCCCCCCCCCC[C@@H]1CCN[C@H](C(=O)N[C@H](C(=O)OC)[C@H](C)O)C1 the Emax [1] was 102% and the Activity [2] was “inactive”.

CCCCCCCCCCC[C@H]1CCN[C@@H](C(=O)N[C@@H](CO)[C@@H](O)c2ccccc2)C1 was tested, and the Emax [1] was 102% and the Activity [2] was “inactive”.

In the case of CCCCCCCCCCC[C@@H]1CCN[C@H](C(=O)N[C@@H](Cc2cc3ccccc3[nH]2)C(=O)OC)C1, the Emax [1] is reported as 102% and the Activity [2] is reported as “inactive”.

For CCCCCCCCCCC[C@@H]1CCN[C@H](C(=O)N[C@H](CO)[C@H](O)c2ccccc2)C1, the Activity [3] was “Non-Toxic”, the Emax [1] was 85.1% and the Activity [2] was “inactive”.

In the case of CCCCCCCCCCC[C@H]1CCN[C@@H](C(=O)N[C@H](CO)[C@H](O)c2ccccc2)C1, the Emax [1] is reported as 93.9% and the Activity [2] is reported as “inactive”.
